From ChEMBL document CHEMBL1629658, “A 10-year survey of antifungal susceptibility of candidemia isolates from intensive care unit patients in Greece” (2009)
In brackets after ≈: the same amount, converted by molar mass. Numbered stars: 1 amine (or outer) side, 2 acyl side, 3 side chain; on linkers, the order of the positions; unused ones are H or OH. Bridge positions count the residues as written; N and C are the ends. Square brackets hold non-standard residues; d marks the D form. Peptide text beside a SMILES is read from it. * marks the point of attachment. hTyr(3S-OH,4S-OH,3'-OSO3H) = N[C@H](C(=O)O)[C@H](O)[C@@H](O)c1ccc(O)c(OS(=O)(=O)O)c1; pTerphenylCO(4''-OnC5H11) = CCCCCOc1ccc(-c2ccc(-c3ccc(C(=O)*)cc3)cc2)cc1; Orn(4R-OH,5R-OH) = O=C([C@H](C[C@@H](O)[C@@H](O)N[*:3])N[*:1])[*:2]; hTyr(3S-OH,4S-OH) = N[C@H](C(=O)O)[C@H](O)[C@@H](O)c1ccc(O)cc1; Pro(3S-OH,4S-Me) = C[C@H]1CN[C@H](C(=O)O)[C@H]1O; X1 = CCCCCOc1ccc(-c2cc(-c3ccc(C(=O)*)cc3)no2)cc1; Gln(3R-OH) = NC(=O)C[C@@H](O)[C@H](N)C(=O)O; Hyp = O=C(O)[C@@H]1C[C@@H](O)CN1

Tests used:
Assay type in all cases: functional
[Candida] intermedia = Antifungal activity against Candida intermedia isolated from candidemia patient by AFST-EUCAST microdilution method; details: Sungouiella intermedia
Candida albicans = assay: Antifungal activity against Candida albicans isolated from candidemia patient by AFST-EUCAST microdilution method
Kluyveromyces marxianus = assay: Antifungal activity against Candida kefyr isolated from candidemia patient by AFST-EUCAST microdilution method
Nakaseomyces glabratus = assay: Antifungal activity against Candida glabrata isolated from candidemia patient by AFST-EUCAST microdilution method
Pichia kudriavzevii [1] = assay: Antifungal activity against Candida krusei ATCC 6258 isolated from candidemia patient by AFST-EUCAST microdilution method
Procedure, shortened: (§1)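 Designated quality-control strain included on every testing occasion and run by the AFST-EUCAST broth microdilution reference procedure (EDef 7.1) alongside the clinical isolates. Its MICs were checked against the reference range for EUCAST-evaluated drugs. Pure standard compounds were used: azoles, amphotericin B, flucytosine and echinocandins.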

Candida parapsilosis [2] = assay: Antifungal activity against Candida parapsilosis ATCC 22019 isolated from candidemia patient by AFST-EUCAST microdilution method; details: Lodderomyces parapsilosis; procedure, shortened: as §1
Yarrowia lipolytica = assay: Antifungal activity against Candida lipolytica isolated from candidemia patient by AFST-EUCAST microdilution method
[3] = tested on: Meyerozyma guilliermondii; assay: Antifungal activity against Candida guilliermondii isolated from candidemia patient by AFST-EUCAST microdilution method
Candida dubliniensis = assay: Antifungal activity against Candida dubliniensis isolated from candidemia patient by AFST-EUCAST microdilution method
Candida parapsilosis [4] = assay: Antifungal activity against Candida parapsilosis isolated from candidemia patient by AFST-EUCAST microdilution method; details: Lodderomyces parapsilosis
Clavispora lusitaniae = assay: Antifungal activity against Clavispora lusitaniae isolated from candidemia patient by AFST-EUCAST microdilution method
Candida tropicalis = assay: Antifungal activity against Candida tropicalis isolated from candidemia patient by AFST-EUCAST microdilution method
Pichia kudriavzevii [5] = assay: Antifungal activity against Candida krusei isolated from candidemia patient by AFST-EUCAST microdilution method
Wickerhamomyces anomalus = assay: Antifungal activity against Candida pelliculosa isolated from candidemia patient by AFST-EUCAST microdilution method; details: Hansenula anomala
Diutina rugosa = assay: Antifungal activity against Candida rugosa isolated from candidemia patient by AFST-EUCAST microdilution method
[6] = Antifungal activity against Candida pulcherrima isolated from candidemia patient by AFST-EUCAST microdilution method; details: Metschnikowia pulcherrima

Structure (SMILES)	MIC ([Candida] intermedia)	MIC90 (Candida albicans)	MIC (Kluyveromyces marxianus)	MIC90 (Nakaseomyces glabratus)	MIC (Pichia kudriavzevii [1])	MIC (Candida parapsilosis [2])	MIC (Yarrowia lipolytica)	MIC [3]	MIC (Candida dubliniensis)	MIC90 (Candida parapsilosis [4])	MIC90 (Clavispora lusitaniae)	MIC90 (Candida tropicalis)	MIC90 (Pichia kudriavzevii [5])	MIC (Wickerhamomyces anomalus)	MIC (Diutina rugosa)	MIC [6]	MIC (Pichia kudriavzevii [5])	MIC (Candida albicans)	further results
CCCCCOc1ccc(-c2cc(-c3ccc(C(=O)N[C@H]4C[C@@H](O)[C@@H](O)NC(=O)[C@@H]5[C@@H](O)[C@@H](C)CN5C(=O)[C@H]([C@H](O)CC(N)=O)NC(=O)[C@H]([C@H](O)[C@@H](O)c5ccc(O)c(OS(=O)(=O)O)c5)NC(=O)[C@@H]5C[C@@H](O)CN5C(=O)[C@H]([C@@H](C)O)NC4=O)cc3)no2)cc1 [MICAFUNGIN] (X1-[Orn(4R-OH,5R-OH)]T[Hyp][hTyr(3S-OH,4S-OH,3'-OSO3H)][Gln(3R-OH)][Pro(3S-OH,4S-Me)]; lactam 1-C)	0.03 µg/mL (≈ 0.0236 µM)	0.06 µg/mL (≈ 0.0472 µM)	4 µg/mL (≈ 3.15 µM)	0.25 µg/mL (≈ 0.197 µM)	0.5 µg/mL (≈ 0.394 µM)	0.5 µg/mL (≈ 0.394 µM)	0.03 µg/mL (≈ 0.0236 µM)	0.25 µg/mL (≈ 0.197 µM)	0.03 µg/mL (≈ 0.0236 µM)	2 µg/mL (≈ 1.57 µM)	0.12 µg/mL (≈ 0.0945 µM)	0.12 µg/mL (≈ 0.0945 µM)	0.12 µg/mL (≈ 0.0945 µM)	0.5 µg/mL (≈ 0.394 µM)	0.03 µg/mL (≈ 0.0236 µM)	0.03 µg/mL (≈ 0.0236 µM)	–	–	–
OC(Cn1cncn1)(Cn1cncn1)c1ccc(F)cc1F [FLUCONAZOLE]	1 µg/mL (≈ 3.27 µM)	0.5 µg/mL (≈ 1.63 µM)	0.12 µg/mL (≈ 0.392 µM)	16 µg/mL (≈ 52.2 µM)	–	–	–	–	0.12 µg/mL (≈ 0.392 µM)	4 µg/mL (≈ 13.1 µM)	4 µg/mL (≈ 13.1 µM)	2 µg/mL (≈ 6.53 µM)	32 µg/mL (≈ 104 µM)	2 µg/mL (≈ 6.53 µM)	2 µg/mL (≈ 6.53 µM)	–	32 µg/mL (≈ 104 µM)	–	–
CC[C@@H]([C@H](C)O)n1ncn(-c2ccc(N3CCN(c4ccc(OC[C@@H]5CO[C@@](Cn6cncn6)(c6ccc(F)cc6F)C5)cc4)CC3)cc2)c1=O [POSACONAZOLE]	0.25 µg/mL (≈ 0.357 µM)	0.12 µg/mL (≈ 0.171 µM)	0.25 µg/mL (≈ 0.357 µM)	0.25 µg/mL (≈ 0.357 µM)	–	–	0.03 µg/mL (≈ 0.0428 µM)	0.12 µg/mL (≈ 0.171 µM)	0.01 µg/mL (≈ 0.0143 µM)	0.12 µg/mL (≈ 0.171 µM)	0.03 µg/mL (≈ 0.0428 µM)	0.12 µg/mL (≈ 0.171 µM)	0.5 µg/mL (≈ 0.713 µM)	0.03 µg/mL (≈ 0.0428 µM)	0.03 µg/mL (≈ 0.0428 µM)	0.03 µg/mL (≈ 0.0428 µM)	–	–	MIC (Clavispora lusitaniae): 0.03 µg/mL (≈ 0.0428 µM)
C[C@@H](c1ncncc1F)[C@](O)(Cn1cncn1)c1ccc(F)cc1F [VORICONAZOLE]	0.06 µg/mL (≈ 0.172 µM)	0.03 µg/mL (≈ 0.0859 µM)	4 µg/mL (≈ 11.5 µM)	0.5 µg/mL (≈ 1.43 µM)	–	–	0.03 µg/mL (≈ 0.0859 µM)	0.06 µg/mL (≈ 0.172 µM)	0.03 µg/mL (≈ 0.0859 µM)	0.06 µg/mL (≈ 0.172 µM)	0.5 µg/mL (≈ 1.43 µM)	0.12 µg/mL (≈ 0.344 µM)	1 µg/mL (≈ 2.86 µM)	0.12 µg/mL (≈ 0.344 µM)	0.01 µg/mL (≈ 0.0286 µM)	0.25 µg/mL (≈ 0.716 µM)	–	0.01 µg/mL (≈ 0.0286 µM)	MIC (Candida parapsilosis [4]): 0.06 µg/mL (≈ 0.172 µM)
CCC(C)n1ncn(-c2ccc(N3CCN(c4ccc(OCC5COC(Cn6cncn6)(c6ccc(Cl)cc6Cl)O5)cc4)CC3)cc2)c1=O (configuration not stated) [ITRACONAZOLE]	0.12 µg/mL (≈ 0.17 µM)	0.5 µg/mL (≈ 0.709 µM)	0.25 µg/mL (≈ 0.354 µM)	0.5 µg/mL (≈ 0.709 µM)	–	–	0.12 µg/mL (≈ 0.17 µM)	1 µg/mL (≈ 1.42 µM)	0.06 µg/mL (≈ 0.085 µM)	0.12 µg/mL (≈ 0.17 µM)	0.25 µg/mL (≈ 0.354 µM)	0.12 µg/mL (≈ 0.17 µM)	0.12 µg/mL (≈ 0.17 µM)	0.25 µg/mL (≈ 0.354 µM)	0.03 µg/mL (≈ 0.0425 µM)	0.12 µg/mL (≈ 0.17 µM)	0.12 µg/mL (≈ 0.17 µM)	–	MIC (Nakaseomyces glabratus): 0.5 µg/mL (≈ 0.709 µM); MIC (Candida tropicalis): 0.12 µg/mL (≈ 0.17 µM)
CCCCCOc1ccc(-c2ccc(-c3ccc(C(=O)N[C@H]4C[C@@H](O)[C@@H](O)NC(=O)[C@@H]5[C@@H](O)[C@@H](C)CN5C(=O)[C@H]([C@@H](C)O)NC(=O)[C@H]([C@H](O)[C@@H](O)c5ccc(O)cc5)NC(=O)[C@@H]5C[C@@H](O)CN5C(=O)[C@H]([C@@H](C)O)NC4=O)cc3)cc2)cc1 [ANIDULAFUNGIN] ({pTerphenylCO(4''-OnC5H11)}-[Orn(4R-OH,5R-OH)]T[Hyp][hTyr(3S-OH,4S-OH)]T[Pro(3S-OH,4S-Me)]; lactam 1-C)	0.03 µg/mL (≈ 0.0263 µM)	0.12 µg/mL (≈ 0.105 µM)	16 µg/mL (≈ 14 µM)	0.12 µg/mL (≈ 0.105 µM)	0.25 µg/mL (≈ 0.219 µM)	0.5 µg/mL (≈ 0.438 µM)	0.03 µg/mL (≈ 0.0263 µM)	0.5 µg/mL (≈ 0.438 µM)	0.03 µg/mL (≈ 0.0263 µM)	2 µg/mL (≈ 1.75 µM)	1 µg/mL (≈ 0.877 µM)	0.25 µg/mL (≈ 0.219 µM)	0.06 µg/mL (≈ 0.0526 µM)	1 µg/mL (≈ 0.877 µM)	0.12 µg/mL (≈ 0.105 µM)	0.03 µg/mL (≈ 0.0263 µM)	–	–	–
C[C@@H]1[C@H](O)[C@@H](C)/C=C/C=C/C=C/C=C/C=C/C=C/C=C/[C@H](O[C@@H]2O[C@H](C)[C@@H](O)[C@H](N)[C@@H]2O)C[C@@H]2O[C@](O)(C[C@@H](O)C[C@@H](O)[C@H](O)CC[C@@H](O)C[C@@H](O)CC(=O)O[C@H]1C)C[C@H](O)[C@H]2C(=O)O [AMPHOTERICIN B]	0.5 µg/mL (≈ 0.541 µM)	0.12 µg/mL (≈ 0.13 µM)	0.5 µg/mL (≈ 0.541 µM)	0.5 µg/mL (≈ 0.541 µM)	–	–	1 µg/mL (≈ 1.08 µM)	0.5 µg/mL (≈ 0.541 µM)	0.06 µg/mL (≈ 0.0649 µM)	0.25 µg/mL (≈ 0.271 µM)	4 µg/mL (≈ 4.33 µM)	0.25 µg/mL (≈ 0.271 µM)	0.25 µg/mL (≈ 0.271 µM)	0.25 µg/mL (≈ 0.271 µM)	0.12 µg/mL (≈ 0.13 µM)	0.12 µg/mL (≈ 0.13 µM)	0.25 µg/mL (≈ 0.271 µM)	0.12 µg/mL (≈ 0.13 µM)	MIC (Nakaseomyces glabratus): 0.5 µg/mL (≈ 0.541 µM); MIC (Candida tropicalis): 0.25 µg/mL (≈ 0.271 µM)
CC[C@H](C)C[C@H](C)CCCCCCCCC(=O)N[C@H]1C[C@@H](O)[C@@H](NCCN)NC(=O)[C@@H]2[C@@H](O)CCN2C(=O)[C@H]([C@H](O)CCN)NC(=O)[C@H]([C@H](O)[C@@H](O)c2ccc(O)cc2)NC(=O)[C@@H]2C[C@@H](O)CN2C(=O)[C@H]([C@@H](C)O)NC1=O [CASPOFUNGIN]	0.03 µg/mL (≈ 0.0274 µM)	0.12 µg/mL (≈ 0.11 µM)	8 µg/mL (≈ 7.32 µM)	1 µg/mL (≈ 0.915 µM)	0.5 µg/mL (≈ 0.457 µM)	2 µg/mL (≈ 1.83 µM)	0.12 µg/mL (≈ 0.11 µM)	1 µg/mL (≈ 0.915 µM)	0.25 µg/mL (≈ 0.229 µM)	2 µg/mL (≈ 1.83 µM)	1 µg/mL (≈ 0.915 µM)	0.25 µg/mL (≈ 0.229 µM)	0.12 µg/mL (≈ 0.11 µM)	0.03 µg/mL (≈ 0.0274 µM)	0.25 µg/mL (≈ 0.229 µM)	0.03 µg/mL (≈ 0.0274 µM)	0.5 µg/mL (≈ 0.457 µM)	0.12 µg/mL (≈ 0.11 µM)	–
Nc1nc(=O)[nH]cc1F [FLUCYTOSINE]	64 µg/mL (≈ 496 µM)	2 µg/mL (≈ 15.5 µM)	0.12 µg/mL (≈ 0.93 µM)	0.25 µg/mL (≈ 1.94 µM)	–	–	0.12 µg/mL (≈ 0.93 µM)	0.12 µg/mL (≈ 0.93 µM)	0.12 µg/mL (≈ 0.93 µM)	0.5 µg/mL (≈ 3.87 µM)	2 µg/mL (≈ 15.5 µM)	0.5 µg/mL (≈ 3.87 µM)	2 µg/mL (≈ 15.5 µM)	0.12 µg/mL (≈ 0.93 µM)	0.5 µg/mL (≈ 3.87 µM)	0.12 µg/mL (≈ 0.93 µM)	–	–	–
